Test results: ChEMBL document CHEMBL1122315, “1,2-Dihydropyrido[3,4-b]pyrazines: structure-activity relationships” (1983)

Experiments:
L1210 [1] = assay: inhibition of proliferation of cultured lymphoid leukemia L1210 cells during 48 hr.; format: functional; conditions: Mus musculus, L1210, 48 h, read-out: ID50
Method in brief: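 Cultured L1210 cells were exposed to agent for 48 h. The value is the concentration that holds proliferation to 50% of untreated control.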

KB = assay: Inhibition of colony formation of KB human epidermoid carcinoma cells.; format: functional; conditions: read-out: ED50 (the source's name)
L1210 [2] = assay: Antitumor activity against lymphoid leukemia L1210 in mice for 1 day schedule; format: functional, Mus musculus
Method in brief: (§1)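 Mice bearing L1210 leukemia; the read-out is the percent increase in life span, reported at the highest nontoxic dose tested. Toxic doses are flagged separately.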

P388 [3] = assay: antitumor activity against lymphocyte leukemia P388 in mice as percentage of increase in life span for 1 day schedule; format: functional, Mus musculus
Method in brief: (§2)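 Mice bearing lymphocytic leukemia P388 were treated. The value is the percent increase in life span at the highest nontoxic dose tested.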

L1210 [4] = assay: Fraction of the cell population of cultured lymphoid leukemia L1210 cells in mitosis after 12 hr; format: functional, Mus musculus
P388 [5] = assay: antitumor activity against lymphocyte leukemia P388 in mice as percentage of increase in life span for 30th day survivor, 1-5 days schedule.; format: functional, Mus musculus
P388 [6] = assay: antitumor activity against lymphocyte leukemia P388 in mice as percentage of increase in life span for 1-5 days schedule (values in the parenthesen indicates dose); format: functional, Mus musculus; method in brief: as §2
HEp-2 (Homo sapiens) = assay: Inhibition of colony formation of human epidermoid carcinoma no. 2 (HEp-2) cells.; conditions: read-out: ED50 (the source's name)
L1210 [7] = assay: Antitumor activity against lymphoid leukemia L1210 in mice for 1-9 days schedule; format: functional, Mus musculus; method in brief: as §1
L1210 [8] = assay: Fraction of the cell population of cultured lymphoid leukemia L1210 cells in mitosis after 24 hr; at the concentration of 0.3 uM; format: functional, Mus musculus
P388 [9] = assay: antitumor activity against lymphocyte leukemia P388 in mice as percentage of increase in life span for 1-9 days schedule. (values in the parenthesen indicates dose); format: functional, Mus musculus; method in brief: as §2
L1210 [10] = assay: Fraction of the cell population of cultured lymphoid leukemia L1210 cells in mitosis after 12 hr; at the concentration of 0.1 uM; format: functional, Mus musculus
L1210 [11] = assay: Fraction of the cell population of cultured lymphoid leukemia L1210 cells in mitosis after 12 hr; at the concentration of 0.3 uM; format: functional, Mus musculus
P388 [12] = assay: antitumor activity against lymphocyte leukemia P388 in mice as percentage of increase in life span for 1-9 days schedule; format: functional, Mus musculus; method in brief: as §2
L1210 [13] = assay: Fraction of the cell population of cultured lymphoid leukemia L1210 cells in mitosis after 24 hr at the concentration of 0.3 uM; format: functional, Mus musculus
L1210 [14] = assay: Fraction of the cell population of cultured lymphoid leukemia L1210 cells in mitosis after 12 hr at the concentration of 0.03 uM; format: functional, Mus musculus
L1210 [15] = assay: Fraction of the cell population of cultured lymphoid leukemia L1210 cells in mitosis after 12 hr; at the concentration of 0.01 uM; format: functional, Mus musculus
L1210 [16] = assay: Fraction of the cell population of cultured lymphoid leukemia L1210 cells in mitosis after 24 hr; format: functional, Mus musculus
L1210 [17] = assay: Fraction of the cell population of cultured lymphoid leukemia L1210 cells in mitosis after 12 hr; at the concentration of 0.03 uM; format: functional, Mus musculus

SMILES	IC50 (L1210 [1])	EC50 (KB)	ILS (L1210 [2])	ILS (P388 [3])	also measured
CCOC(=O)Nc1cc2ncc(-c3ccc(C(F)(F)F)cc3)nc2c(N)n1	> 300 nM	–	–	–	–
CCOC(=O)Nc1cc2c(c(N)n1)NC(CN(C)c1ccccc1)CN2 (centres undefined)	–	600 nM	10%	–	–
CCOC(=O)Nc1cc2c(c(NC(=O)OCC)n1)N=C(C)CN2	–	91000 nM	0%	–	–
CCOC(=O)Nc1cc(N(C)CC(O)c2ccccc2)c(N)c(N)n1 (centres undefined)	> 300 nM	–	–	0%	–
CCOC(=O)Nc1cc2c(c(N)n1)N=C(c1ccc3ccccc3c1)CN2	6 nM	–	–	–	Mitotic index (L1210 [4]): 0.6; ILS (P388 [5]): 66%; ILS (mg/kg) (P388 [6]): 53%
CCOC(=O)Nc1cc2ncc(CN(C)c3ccc(C(=O)OC)cc3)nc2c(N)n1	–	–	–	–	EC50 (HEp-2 (Homo sapiens)): 19000 nM
CCOC(=O)Nc1cc2ncc(CNc3ccc(C(=O)OCC)cc3)nc2c(N)n1	–	–	–	–	EC50 (HEp-2 (Homo sapiens)): 42000 nM
CCOC(=O)Nc1cc(N)c2c(n1)NCC(CN(C)c1ccc(C(=O)OC)cc1)=N2	–	24000 nM	0%	–	ILS (L1210 [7]): 0%
CCOC(=O)Nc1cc2c(c(N)n1)N=C(c1ccc(C(F)(F)F)cc1)CN2	150 nM	–	–	0%	Mitotic index (L1210 [8]): 0.01; ILS (mg/kg) (P388 [9]): 17%
CCOC(=O)c1ccc(NCC2=Nc3c(N)nc(N)nc3NC2)cc1	–	10000 nM	8%	–	ILS (L1210 [7]): 0%
CCOC(=O)Nc1cc2c(c(N)n1)N=C(c1ccccc1)C(C)N2 (centres undefined)	0.51 nM	–	–	54%	ILS (mg/kg) (P388 [6]): 75%
COC(=O)c1ccc(N(C)Cc2cnc3nc(N)nc(N)c3n2)cc1	–	19000 nM	3%	–	ILS (L1210 [7]): 2%
CN(CC1=Nc2c(cc(N)nc2N)NC1)c1ccccc1	5.8 nM	–	–	–	Mitotic index (L1210 [10]): 0.44; Mitotic index (L1210 [11]): 0.61; ILS (P388 [12]): 30%
CCOC(=O)Nc1cc2ncc(C(=O)N(C)c3ccccc3)nc2c(N)n1	–	> 100000 nM	0%	–	–
CCOC(=O)Nc1cc2c(c(N)n1)N=C(c1ccccc1)CN2	4.7 nM	–	–	55%	Mitotic index (L1210 [13]): 0.54; Mitotic index (L1210 [14]): 0.65; ILS (mg/kg) (P388 [9]): 51%
CCOC(=O)Nc1cc(N)c2nc(CN(C)c3ccc(C(=O)OC)cc3)cnc2n1	–	240000 nM	0%	–	ILS (L1210 [7]): 0%

SMILES	IC50 (L1210 [1])	EC50 (KB)	ILS (L1210 [2])	ILS (P388 [3])	also measured
CCOC(=O)Nc1cc2c(c(NC(=O)OCC)n1)N=C(CN(C)c1ccccc1)CN2	–	–	46%	–	ILS (L1210 [7]): 14%; EC50 (HEp-2 (Homo sapiens)): 1200 nM
CCOC(=O)Nc1cc2c(c(N)n1)N=C(c1ccc(-c3ccccc3)cc1)CN2	6.1 nM	–	–	36%	Mitotic index (L1210 [15]): 0.65; Mitotic index (L1210 [11]): 0.42
COC(=O)c1ccc(N(C)CC2=Nc3c(cc(N)nc3Cl)NC2)cc1	–	> 100000 nM	–	–	–
CN(CC1=Nc2c(cc(N)nc2S)NC1)c1ccc(C(=O)O)cc1	–	29000 nM	–	–	–
CCOC(=O)Nc1ccc(/N=C(/C=C(/O)OCC)c2ccccc2)c(N)n1	> 300 nM	–	–	–	Mitotic index (L1210 [8]): 0.03
CCOC(=O)Nc1cc2c(c(N)n1)N=C(CCc1ccccc1)CN2	13 nM	–	–	29%	Mitotic index (L1210 [8]): 0.33
CCOC(=O)Nc1ccc(/N=C/c2ccccc2)cn1	> 300 nM	–	–	0%	–
COC(=O)c1ccc(N(C)CC2=Nc3c(N)nc(N)nc3NC2)cc1	–	21000 nM	–	–	–
CCOC(=O)Nc1cc2c(c(N)n1)N=C(CN(C)c1ccccc1)CN2	8.4 nM	–	–	114%	Mitotic index (L1210 [16]): 0.8; Mitotic index (L1210 [17]): 0.77
CCOC(=O)Nc1cc2c(c(N)n1)N=C(c1ccccc1)CN2C	160 nM	–	–	12%	Mitotic index (L1210 [11]): 0.68
CCOC(=O)c1ccc(NCc2cnc3nc(N)nc(N)c3n2)cc1	–	17000 nM	0%	–	ILS (L1210 [7]): 0%
CCOC(=O)Nc1cc2ncc(CN(C)c3ccccc3)nc2c(N)n1	–	670 nM	–	–	–
CN(Cc1cnc2cc(N)nc(N)c2n1)c1ccccc1	–	> 100000 nM	0%	–	ILS (L1210 [7]): 0%
CCOC(=O)Nc1cc2c(c(O)n1)N=C(CN(C)c1ccc(C(=O)OC)cc1)CN2	–	8000 nM	2%	–	–
CCOC(=O)Nc1cc2ncc(-c3ccccc3)nc2c(N)n1	> 300 nM	–	–	0%	Mitotic index (L1210 [8]): 0.02
